The text below walks through data of the array DNA melting data of Ke et al. (doi:10.1101/2024.01.08.574731).

Data set [1] is described as follows: melting temperature; fluorescence melt of hairpins on a sequencing array, two-state fit, raised by 9.35 °C to match UV melts. The settings on record: sodium 0.088 M. In outline:
(§1)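 Bootstrapped two-state fits yielded melting temperature and folding enthalpy for library hairpins. Cy3 fluorescence, with annealed Cy3 and quencher oligos, was imaged on a sequenced MiSeq flow cell in 50 mM Na-HEPES pH 8.0, 25 mM NaCl in 2.5 °C steps up to 60 °C, and normalised to pre-quench Cy3 and to control constructs. Four replicates were combined by inverse variance, and fitted temperatures were raised by 9.35 °C to match UV melts.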

Data set [2] in a line: folding enthalpy; higher = less favourable; fluorescence melt of hairpins on a sequencing array, two-state fit. As to conditions: sodium 0.088 M. The essentials: as §1

As to GACTCCGAAAGGATAGTC ((((((....)))..))), the Tm in data set [1] stood at 41.5 °C. The folding enthalpy in data set [2] is -22.5 kcal/mol.

GACTCCGAAAGGATCGTC ((((((....)))..))): in data set [1], the Tm worked out at 42.1 °C. Besides, in data set [2], the folding enthalpy was -23.3 kcal/mol.

As for GACTCTACGAAAGTAGTC (((..(((....)))))), in data set [1], the Tm stood at 30.1 °C. In data set [2], the folding enthalpy is -10.9 kcal/mol.

Turning to GACTCTGGAAACAGGGTC (((.(((....))).))), the Tm in data set [1] turned out to be 49.4 °C. In addition, in data set [2], the folding enthalpy was -30.7 kcal/mol.

With GACTGACCGAAAGGTGTC (((..(((....)))))), the Tm in data set [1] was found to be 41.4 °C. Further, the folding enthalpy in data set [2] is -16.9 kcal/mol.

Take GACTGACGAAAGTCGGTC (((.(((....))).))): the Tm in data set [1] came to 62 °C. In addition, the folding enthalpy in data set [2] is -37.2 kcal/mol.

Regarding GACTGACGAAAGTCGTC (((.(((....)))))), the Tm in data set [1] is 52.6 °C. Further, the folding enthalpy in data set [2] was -14.2 kcal/mol.

For the sequence GACTGCCGAAAGGCCGTC (((.(((....))).))), the Tm in data set [1] was 53.4 °C. In data set [2], the folding enthalpy was -25 kcal/mol.

As for GACTGCGAAAGCAAGGTC ((((((....)))..))), the Tm in data set [1] came to 45.1 °C. Besides, the folding enthalpy in data set [2] is -15.3 kcal/mol.

For the sequence GACTGCGAAAGCACGTC ((((((....))).))), the Tm in data set [1] turned out to be 56.4 °C. In addition, in data set [2], the folding enthalpy was -15.8 kcal/mol.

For GACTGCGGAAACGCAATC ((.((((....)))).)), the Tm in data set [1] turned out to be 38 °C. Moreover, the folding enthalpy in data set [2] was -15.4 kcal/mol.

For GACTGCGGAAACGTGGTC (((..((....))..))), in data set [1], the Tm amounted to 46.5 °C. In data set [2], the folding enthalpy was -32.8 kcal/mol.

GACTGGCGAAAGCCCGTC (((.(((....))).))): the Tm in data set [1] came out at 49.1 °C. The folding enthalpy in data set [2] was -18.9 kcal/mol.

As for GACTGTGGAAACGTAGTC ((((..(....)..)))), the Tm in data set [1] was 34.8 °C. Also, the folding enthalpy in data set [2] is -17.5 kcal/mol.

For GACTTAGGAAACCAAGTC (((((.(....).))))), the Tm in data set [1] came to 36 °C. In addition, in data set [2], the folding enthalpy is -30.6 kcal/mol.

GACTTAGGAAACTAAGCC (.(((((....))))).): the Tm in data set [1] came to 34.2 °C. Besides, in data set [2], the folding enthalpy was -21.9 kcal/mol.

Turning to GACTTCCGAAAGGATGTC (((.(((....))).))), the Tm in data set [1] worked out at 52.8 °C. For the same sequence, in data set [2], the folding enthalpy was -40.7 kcal/mol.

Consider GACTTCGGAAACAAAGTC (((((.(....).))))), for which, in data set [1], the Tm amounted to 34 °C. Further, the folding enthalpy in data set [2] is -25.6 kcal/mol.

With GACTTCGGAAACGGAGTC ((((.((....)).)))), in data set [1], the Tm was determined as 49.4 °C. Besides, the folding enthalpy in data set [2] is -39 kcal/mol.

As for GACTTGAAAAAGTC (((((....))))), the Tm in data set [1] amounted to 44.5 °C. Moreover, in data set [2], the folding enthalpy was -26.7 kcal/mol.

As for GACTTGCGAAAGCAGGTC (((.(((....))).))), in data set [1], the Tm came to 60 °C. Further, in data set [2], the folding enthalpy was -34.6 kcal/mol.

As to GACTTGGAAACAAGTC ((((((....)))))), the Tm in data set [1] came out at 54.2 °C. Besides, the folding enthalpy in data set [2] was -38.5 kcal/mol.

For the sequence GACTTGGGAAACTGAGTC ((((..(....)..)))), in data set [1], the Tm was 33.5 °C. The folding enthalpy in data set [2] was -32 kcal/mol.

For GACTTTACGAAAGTAGTC (((..(((....)))))), in data set [1], the Tm came out at 33.3 °C. Also, in data set [2], the folding enthalpy is -12.9 kcal/mol.

On to GACTTTCCGAAAGGAGTC (((..(((....)))))), for which the Tm in data set [1] turned out to be 29.6 °C. Also, in data set [2], the folding enthalpy is -13 kcal/mol.

Turning to GACTTTGAAAAAAGTC ((((((....)))))), the Tm in data set [1] was found to be 48.6 °C. Moreover, the folding enthalpy in data set [2] is -40.6 kcal/mol.

For the sequence GACTTTGGAAACAAAGCC (.(((((....))))).), the Tm in data set [1] turned out to be 39 °C. Besides, the folding enthalpy in data set [2] is -22.4 kcal/mol.

Turning to GAGAAAACGAAAGTTCTC (((..(((....)))))), the Tm in data set [1] turned out to be 30.8 °C. Moreover, in data set [2], the folding enthalpy was -19.4 kcal/mol.

As to GAGAAACCGAAAGGTCTC (((..(((....)))))), the Tm in data set [1] was 34.1 °C. For the same sequence, in data set [2], the folding enthalpy was -16.8 kcal/mol.

With GAGAAACGAAAGTTGCTC (((.(((....))).))), the Tm in data set [1] is 48.8 °C. Also, the folding enthalpy in data set [2] was -28 kcal/mol.

Regarding GAGAACCCGAAAGGGCTC (((..(((....)))))), the Tm in data set [1] stood at 34.9 °C. Moreover, the folding enthalpy in data set [2] was -13.9 kcal/mol.

GAGAACCGAAAGGTCTC (((.(((....)))))): in data set [1], the Tm stood at 48.1 °C. Moreover, the folding enthalpy in data set [2] was -20.6 kcal/mol.

With GAGAACCGAAAGGTGCTC (((.(((....))).))), the Tm in data set [1] stood at 56.5 °C. Moreover, in data set [2], the folding enthalpy is -34.3 kcal/mol.

With GAGAACGAAAGTTACTC ((((((....))).))), the Tm in data set [1] was determined as 31.1 °C. In data set [2], the folding enthalpy is -12.4 kcal/mol.

Regarding GAGAACGAAAGTTATCTC ((((((....)))..))), in data set [1], the Tm was 43 °C. In data set [2], the folding enthalpy was -26 kcal/mol.

In the case of GAGAACGAAAGTTCCCTC ((((((....)))..))), in data set [1], the Tm is 38.9 °C. The folding enthalpy in data set [2] was -14 kcal/mol.
